Experimental findings from ChEMBL document CHEMBL1127050, “Tyrosine kinase inhibitors. 1. Structure-activity relationships for inhibition of epidermal growth factor receptor tyrosine kinase activity by 2,3-dihydro-2-thioxo-1H-indole-3-alkanoic acids and 2,2'-dithiobis(1H-indole-3-alkanoic acids)” (J Med Chem, 1993) are described below.

One experiment concerns Swiss 3T3 (Mus musculus). Kind of experiment: Inhibition of Swiss 3T3 mouse fibroblast proliferation.
Experiment [1] has as its target Epidermal growth factor receptor (Homo sapiens, UniProt P00533). Kind of experiment: Inhibition of EGF-stimulated EGFR tyrosine kinase activity using plasma membrane vesicles shed from cultured human A431 carcinoma cells. It counts as functional, cell-based, A-431. In outline: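 EGFR source: A431 shed membrane vesicles, solubilized in 4% Triton X-100/10% glycerol, 10 μg total protein per reaction. Final buffer: 20 mM HEPES pH 7.4, 15 mM MgCl₂, 4 mM MnCl₂, 0.02% BSA, 5 μM ATP with [γ-³²P]ATP, Glu:Ala:Tyr (6:3:1) copolymer substrate, 250 ng EGF. Run 10 min at room temperature, stopped with cold TCA/pyrophosphate. Filter-bound ³²P counted. IC50 is 50% reduction of incorporation. Autophosphorylation controls included.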

Epidermal growth factor receptor, sequence (P00533 whole entry): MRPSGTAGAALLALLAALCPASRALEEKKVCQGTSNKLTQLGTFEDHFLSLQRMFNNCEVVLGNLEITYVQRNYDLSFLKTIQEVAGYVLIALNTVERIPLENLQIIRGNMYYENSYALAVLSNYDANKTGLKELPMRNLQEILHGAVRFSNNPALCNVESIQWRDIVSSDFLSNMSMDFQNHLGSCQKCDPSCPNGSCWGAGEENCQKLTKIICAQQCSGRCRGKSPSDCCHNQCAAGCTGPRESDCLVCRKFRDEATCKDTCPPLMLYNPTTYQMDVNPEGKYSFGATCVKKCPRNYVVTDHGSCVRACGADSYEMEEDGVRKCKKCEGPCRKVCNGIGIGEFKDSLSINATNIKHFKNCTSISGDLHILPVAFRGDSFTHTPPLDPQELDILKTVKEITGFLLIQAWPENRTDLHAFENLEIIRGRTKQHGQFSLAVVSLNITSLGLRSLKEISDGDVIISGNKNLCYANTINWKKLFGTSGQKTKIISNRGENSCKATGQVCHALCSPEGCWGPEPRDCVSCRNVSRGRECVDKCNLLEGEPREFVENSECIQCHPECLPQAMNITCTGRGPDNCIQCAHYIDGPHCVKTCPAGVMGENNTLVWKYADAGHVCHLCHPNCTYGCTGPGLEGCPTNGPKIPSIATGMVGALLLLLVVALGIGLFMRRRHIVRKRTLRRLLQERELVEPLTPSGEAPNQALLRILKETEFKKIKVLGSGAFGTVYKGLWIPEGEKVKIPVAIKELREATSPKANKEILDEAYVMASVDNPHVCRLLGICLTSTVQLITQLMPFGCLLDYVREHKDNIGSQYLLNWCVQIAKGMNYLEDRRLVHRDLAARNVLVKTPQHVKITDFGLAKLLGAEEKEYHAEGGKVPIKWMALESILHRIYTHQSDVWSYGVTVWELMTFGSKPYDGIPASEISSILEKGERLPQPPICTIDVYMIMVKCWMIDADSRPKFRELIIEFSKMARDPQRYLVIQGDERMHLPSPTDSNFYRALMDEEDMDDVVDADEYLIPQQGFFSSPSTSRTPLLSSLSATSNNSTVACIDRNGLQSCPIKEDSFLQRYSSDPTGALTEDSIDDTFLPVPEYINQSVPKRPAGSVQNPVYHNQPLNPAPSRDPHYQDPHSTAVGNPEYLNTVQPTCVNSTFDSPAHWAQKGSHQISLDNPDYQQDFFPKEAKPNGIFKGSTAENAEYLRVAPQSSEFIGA

On to `Cc1ccc2[nH]c(SSc3[nH]c4ccc(C)cc4c3CCC(=O)O)c(CCC(=O)O)c2c1`, for which the IC50 in the experiment with Swiss 3T3 (Mus musculus) is greater than 50 µM. As to `O=C(O)CCc1c(SSc2[nH]c3ccccc3c2CCC(=O)O)[nH]c2ccccc12`, the IC50 in the experiment with Swiss 3T3 (Mus musculus) was 59 µM; in experiment [1] it was 4.2 µM. Taken in the same sequence, the figures for `Cn1c(SSc2c(CC(=O)O)c3ccccc3n2C)c(CC(=O)O)c2ccccc21` were 36 µM and 53 µM. As for `COC(=O)Cc1c(SSc2c(CC(=O)OC)c3ccccc3n2C)n(C)c2ccccc12`, in experiment [1], the IC50 came out at 33 µM.

On to `COC(=O)CC1C(=S)Nc2ccccc21` (centres undefined), for which the IC50 in experiment [1] was determined as 100 µM.

In experiment [1], `COC(=O)Cc1c(Sc2c(CC(=O)OC)c3ccccc3n2C)n(C)c2ccccc12` showed an IC50 greater than 100 µM. Still for that read-out and setting: to `COC(=O)CC1C(=S)N(C)c2ccccc21` (centres undefined) belongs greater than 100 µM. Turning to `O=C(O)CCC1(CCC(=O)O)C(=S)Nc2ccccc21`, in experiment [1], the IC50 was greater than 100 µM. In experiment [1], `COC(=O)CCCC1C(=S)N(C)c2ccccc21` (centres undefined) showed an IC50 greater than 100 µM. In experiment [1], `COC(=O)CCC1(CCC(=O)OC)C(=S)Nc2ccccc21` displayed an IC50 greater than 100 µM.

In experiment [1], `COC(=O)CCCc1c(SSc2[nH]c3ccccc3c2CCCC(=O)OC)[nH]c2ccccc12` had an IC50 greater than 100 µM.

Regarding `COC(=O)CCC1C(S)=Nc2ccccc21` (centres undefined), the figures for the half-inhibitory concentration (IC50) (in the experiment with Swiss 3T3 (Mus musculus); in experiment [1]) were 16 µM and greater than 100 µM, respectively. `O=C(O)CCC1C(S)=Nc2ccccc21` (centres undefined): the IC50 came out at 64 µM with Swiss 3T3 (Mus musculus) and 1.62 µM in experiment [1].

The compound `O=CN/C=C/c1cc(O)ccc1O` [ERBSTATIN] registered an IC50 in experiment [1] of 2 µM. That is a single-digit micromolar value. In turn, `CN1C(=S)C(CCC(=O)O)c2ccccc21` (centres undefined) returned an IC50 in experiment [1] of 6.7 µM.

In turn, `COC(=O)CCC1C(=S)N(C)c2ccccc21` (centres undefined) registered an IC50 in experiment [1] greater than 100 µM. Take `COC(=O)CCc1c(SSc2[nH]c3ccccc3c2CCC(=O)OC)[nH]c2ccccc12`: the half-inhibitory concentration (IC50) was determined as 7.4 µM with Swiss 3T3 (Mus musculus) and 21 µM in experiment [1]. The compound `Cn1c(SSc2c(CCC(=O)O)c3ccccc3n2C)c(CCC(=O)O)c2ccccc21` had an IC50 in experiment [1] of 3.1 µM. In other words, the single-digit micromolar range. `CN1C(=S)C(CCCC(=O)O)c2ccccc21` (centres undefined): the IC50 in experiment [1] is greater than 100 µM. The same measure, in the same setting: the same measure for `COC(=O)CCCC1C(=S)Nc2ccccc21` (centres undefined): greater than 100 µM. For `O=C(O)Cc1c(SSc2[nH]c3ccccc3c2CC(=O)O)[nH]c2ccccc12`, the IC50 was greater than 50 µM in the experiment with Swiss 3T3 (Mus musculus) and 10.2 µM in experiment [1]. The like results for `COC(=O)Cc1c(SSSc2[nH]c3ccccc3c2CC(=O)OC)[nH]c2ccccc12` were, in that order, 1 µM and 35 µM. In experiment [1], `CN1C(=S)C(CC(=O)O)c2ccccc21` (centres undefined) registered an IC50 greater than 100 µM. `O=C(O)Cc1c(SSSc2[nH]c3ccccc3c2CC(=O)O)[nH]c2ccccc12` registered an IC50 in the experiment on Swiss 3T3 (Mus musculus) of 8 µM.

As to `O=C(O)CCCC1C(=S)Nc2ccccc21` (centres undefined), the IC50 in experiment [1] worked out at 6.7 µM. In the case of `COC(=O)CCc1c(SSc2c(CCC(=O)OC)c3ccccc3n2C)n(C)c2ccccc12`, the IC50 is 5.2 µM in the experiment with Swiss 3T3 (Mus musculus) and greater than 100 µM in experiment [1]. Consider `COC(=O)Cc1c(SSc2[nH]c3ccccc3c2CC(=O)OC)[nH]c2ccccc12`, for which 2.3 µM corresponded to half-maximal inhibition in the experiment on Swiss 3T3 (Mus musculus) (IC50). For `COC(=O)CCCc1c(SSc2c(CCCC(=O)OC)c3ccccc3n2C)n(C)c2ccccc12`, the IC50 with Swiss 3T3 (Mus musculus) was 1.8 µM; in experiment [1] it was greater than 100 µM. In the case of `Cc1cccc2c(CCC(=O)O)c(SSc3[nH]c4c(C)cccc4c3CCC(=O)O)[nH]c12`, in experiment [1], the IC50 came out at 1.5 µM.

Turning to `COC(=O)CCN1C(=S)C(CCC(=O)OC)(CCC(=O)OC)c2ccccc21`, the IC50 in experiment [1] was greater than 100 µM.

The IC50 is the concentration that inhibits the measured activity by half. High values mean lower potency, low ones higher potency.
